Source: ChEMBL document CHEMBL3045103, “Antimicrobial and antiurease activities of newly synthesized morpholine derivatives containing an azole nucleus” (Med Chem Res, 2013)
Active and inactive are the calls of the source.

Tests used:
Type in all cases: functional
Bacillus cereus = assay: Antibacterial activity against Bacillus cereus 702 Roma after 18 to 24 hr by double microdilution method
Procedure, shortened: (§1)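 Compounds dissolved in […] as 20.000 μg/mL stock solutions. Tested quantitatively by double microdilution in Mueller–Hinton broth at pH 7.3, with plates incubated 18–24 h at 35 °C. Read-out is the minimal inhibition concentration (MIC) in μg/mL.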

Staphylococcus aureus = assay: Antibacterial activity against Staphylococcus aureus ATCC 25923 after 18 to 24 hr by double microdilution method; procedure, shortened: as §1
Enterococcus faecalis = assay: Antibacterial activity against Enterococcus faecalis ATCC 29212 after 18 to 24 hr by double microdilution method; procedure, shortened: as §1
Pseudomonas aeruginosa = assay: Antibacterial activity against Pseudomonas aeruginosa ATCC 43288 after 18 to 24 hr by double microdilution method
Procedure, shortened: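 Double microdilution in Mueller–Hinton broth, pH 7.3; plates incubated 18–24 h at 35 °C; MIC (μg/mL) determined. Compounds dissolved in hexane as 20.000 μg/mL stock.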

[1] = system: Yersinia pseudotuberculosis; assay: Antibacterial activity against Yersinia pseudotuberculosis ATCC 911 after 18 to 24 hr by double microdilution method; procedure, shortened: as §1
[2] = system: Mycolicibacterium smegmatis; assay: Antibacterial activity against Mycobacterium smegmatis ATCC 607 after 48 to 72 hr by double microdilution method
Procedure, shortened: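 Compounds dissolved in hexane as 20.000 μg/mL stock solutions. MIC (μg/mL) determined quantitatively by double microdilution, using Brain Heart Infusion broth as the growth medium for M. smegmatis.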

Measured: MIC

CCOC(=O)CNc1ccc(N2CCOCC2)nc1
inactive: Bacillus cereus | Staphylococcus aureus | Enterococcus faecalis | Pseudomonas aeruginosa | [1]

O=C(CNc1ccc(N2CCOCC2)nc1)N/N=C/c1ccc(Br)cc1
inactive: Bacillus cereus | Staphylococcus aureus | Enterococcus faecalis | Pseudomonas aeruginosa | [1]

Sc1nnc(CNc2ccc(N3CCOCC3)nc2)n1-c1ccccc1
inactive: Bacillus cereus | Staphylococcus aureus | Enterococcus faecalis | Pseudomonas aeruginosa | [1]

O=C(CNc1ccc(N2CCOCC2)nc1)N/N=C1\SCC(=O)N1c1ccccc1
inactive: [2] | Bacillus cereus | Staphylococcus aureus | Enterococcus faecalis | Pseudomonas aeruginosa | [1]

Sc1nnc(CNc2ccc(N3CCOCC3)nc2)o1
inactive: [2] | Bacillus cereus | Staphylococcus aureus | Enterococcus faecalis | Pseudomonas aeruginosa | [1]

O=C(CNc1ccc(N2CCOCC2)nc1)NNC(=S)Nc1ccccc1
inactive: Bacillus cereus | Staphylococcus aureus | Enterococcus faecalis | Pseudomonas aeruginosa | [1]

NNC(=O)CNc1ccc(N2CCOCC2)nc1
inactive: Bacillus cereus | Staphylococcus aureus | Enterococcus faecalis | Pseudomonas aeruginosa | [1]

O=C(CNc1ccc(N2CCOCC2)nc1)N/N=c1\sc(-c2ccc(Cl)cc2)cn1-c1ccccc1
inactive: [2] | Bacillus cereus | Staphylococcus aureus | Enterococcus faecalis | Pseudomonas aeruginosa | [1]

O=C(CNc1ccc(N2CCOCC2)nc1)N/N=C/C=C/c1ccccc1
inactive: [2] | Bacillus cereus | Staphylococcus aureus | Enterococcus faecalis | Pseudomonas aeruginosa | [1]
